Measured values from paper PMC6175223 (Journal of Clinical Pharmacology, 2018).
Like-named read-outs stand apart in the source and are kept apart here.

Key:
[1] = Study A: caffeine clearance in smokers and nonsmokers; assay type: in vivo, human; details: for Caffeine plasma clearance CL/F: 200 mg oral caffeine, geometric mean
Outline: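 A 200 mg oral caffeine capsule was given on day 6 after an overnight fast of ≥10 h, with a methylxanthine-free diet for ≥1 week before and during the study. Plasma caffeine and paraxanthine were sampled predose and at 0.5–12 h. LC-MS/MS, LLOQ 20 ng/mL. Noncompartmental CL/F. ANOVA on ln-transformed data with cohort as fixed effect; smoker/nonsmoker geometric means.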

Study B = assay type: in vivo, human; details: for AUC(0-inf) / Cmax / Vd/F / half-life / Tmax: male, human, plasma; for Cmax / Vd/F / half-life / CL/F: geometric mean (geometric CV%); for Vd/F: Vz/F; for Tmax: median (minimum, maximum)
CYP2D6 = details: in vitro; earlier data, no reference given; cited from earlier work
CYP2C19 = details: in vitro; earlier data, no reference given; cited from earlier work
[2] = Study B safety assessment; assay type: in vivo, human
Outline: (§1)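 Safety was monitored by adverse-event reporting, physical examination, vital signs, 12-lead ECG and clinical laboratory tests. Concomitant medications and AEs were recorded from signing of the consent form until a follow-up safety telephone call. SAEs made known within 28 days after the last investigational dose were also recorded, as were later SAEs suspected to be related.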

[3] = cited from earlier work
CYP1A2 = details: in vitro; earlier data, no reference given; cited from earlier work
[4] = healthy adult men; cited from earlier work
[5] = cited from earlier work; remark: listed apart in the source
CYP3A4 = details: in vitro; earlier data, no reference given; cited from earlier work
[6] = Study A safety assessment; assay type: in vivo, human
Outline: as §1

Study A = assay type: in vivo, human; details: for Cmax / Vd/F / half-life / Tmax: male, human, plasma, oral, 4 mg; for Cmax / Vd/F / half-life / CL/F: geometric mean (geometric CV%); for Vd/F: Vz/F; for Tmax: median (minimum, maximum)
[7] = oral, 4 mg, pomalidomide 4 mg administered alone
[8] = oral, 4 mg, pomalidomide 4 mg administered with fluvoxamine
[9] = with fluvoxamine compared with alone
[10] = multiple dose, 0.5- to 2-mg dose range
[11] = smokers compared with nonsmokers

Cn1c(=O)c2c(ncn2C)n(C)c1=O [caffeine]
Caffeine plasma clearance CL/F ([1]; nonsmokers (cohort B)): 5.3 L/h | Caffeine plasma clearance CL/F ([1]; smokers (cohort A)): 9.9 L/h | Caffeine clearance, fold higher in smokers than in nonsmokers ([1]; smokers versus nonsmokers): approximately 2 fold

Nc1cccc2c1C(=O)N(C1CCC(=O)NC1=O)C2=O (stereo not shown) [pomalidomide]
AUC(0-inf) (Study B; oral): 1190 ng·h/mL | AUC(0-inf) (Study B; oral, 4 mg): 526 ng·h/mL | Cmax (Study B; [7]): 49.2 ng/mL | Cmax (Study B; [8]): 59.5 ng/mL | Vd/F (Study B; [7]): 65.4 L | Vd/F (Study B; [8]): 64 L | half-life (Study B; oral, 4 mg, t1/2, pomalidomide 4 mg administered alone): 6 h | half-life (Study B; oral, 4 mg, t1/2, pomalidomide 4 mg administered with fluvoxamine): 13.1 h | Tmax (Study B; [7]): 3 h | Tmax (Study B; [8]): 4.5 h | AUC(0-inf) (Study B; po, 4 mg): 526 ng·h/mL | CL/F (Study B; pomalidomide 4 mg administered alone): 7.6 L/h | CL/F (Study B; pomalidomide 4 mg administered with fluvoxamine): 3.4 L/h | Increase of AUC0-inf (Study B; [9]): 125.1% | Increase of Cmax (Study B; [9]): 23.7% | Ratio (%) of geometric means, AUC0-inf (Study B; with fluvoxamine versus alone): 225.1% | Ratio (%) of geometric means, Cmax (Study B; with fluvoxamine versus alone): 123.7% | Metabolism by CYP enzyme (CYP2D6): to a minor extent | Metabolism by CYP enzyme (CYP2C19): to a minor extent | Safety and tolerability ([2]; single oral 4 mg pomalidomide coadministered with multiple oral 50-mg doses of fluvoxamine, healthy male subjects): safe and well tolerated | Deaths, SAEs, or TEAEs leading to discontinuation ([2]; study B): No deaths, SAEs, or TEAEs leading to discontinuation were reported | TEAEs related to the study drug ([2]; study B): No subject reported at least 1 TEAE related to the study drug | Subjects reporting TEAEs ([2]; study B overall, 1 of 15 subjects): 6.7% | mean apparent terminal half-life (t1/2) [3]: approximately 7.5 hours | Accumulation (AUC and Cmax) [3, 10]: less than 14.0% | Time to steady state [3, 10]: ≤ 3 days | Dose proportionality of systemic exposure (AUC) ([3]; single dose up to 50 mg): approximately dose‐proportional | Metabolism by CYP enzyme (CYP1A2): capable of metabolizing pomalidomide | Fraction of the dose excreted in urine as unchanged drug [4]: < 5.0 % of the administered dose | Renal excretion of pomalidomide-related material [4]: ~73.0 % of the administered dose | Correlation between caffeine clearance and pomalidomide clearance ([1]; in vivo, study A): good correlation | Change in pomalidomide exposure (in words) ([5]; coadministration of ketoconazole): mild increase in pomalidomide exposure that was not considered clinically relevant | Change in mean pomalidomide exposure (in words) ([5]; concomitant fluvoxamine and ketoconazole, healthy men): approximately doubled | t1/2 ([5]; prior drug interaction study): 6.1 h | Increase of total drug exposure ([5]; single 4-mg dose with CYP3A inhibitor ketoconazole versus alone): 18.8% | Increase of total drug exposure ([5]; single 4-mg dose with ketoconazole + fluvoxamine versus alone): 145.7% | Metabolism by CYP enzyme (CYP3A4): capable of metabolizing pomalidomide | Difference in incidence of TEAEs between smokers and nonsmokers ([6]; only TEAEs that occurred after pomalidomide dosing): no difference | Safety and tolerability ([6]; single oral dose of 4 mg in healthy male smokers and nonsmokers ≥ 40 to ≤ 80 years old): safe and well tolerated | Deaths ([6]; study A): no deaths | Number of TEAEs suspected of being related to the study drug ([6]; study A): 22 | SAEs or severe TEAEs ([6]; study A): No subject experienced an SAE or severe TEAE | Number of TEAEs reported ([6]; study A overall): 37 | Subjects reporting TEAEs suspected of being related to the study drug ([6]; study A, 12 subjects): 21.8% | Number of TEAEs of moderate severity ([6]; study A, all presyncope, not considered related to the study drug): 3 | Cmax (Study A; nonsmokers): 56.3 ng/mL | Cmax (Study A; smokers): 64.4 ng/mL | Vd/F (Study A; nonsmokers): 65.8 L | Vd/F (Study A; smokers): 59.7 L | half-life (Study A; t1/2, nonsmokers): 7.8 h | half-life (Study A; t1/2, smokers): 4.8 h | Tmax (Study A; nonsmokers): 3 h | Tmax (Study A; smokers): 1.8 h | CL/F (Study A; nonsmokers): 5.8 L/h | CL/F (Study A; nonsmokers, listed as Pomalidomide): 5.8 (19.6) L/h | Decrease of AUC0-inf (lower in smokers) (Study A; [11]): 32.3% | Increase of Cmax (higher in smokers) (Study A; [11]): 14.4% | Ratio (%) of geometric means, AUC0-inf (Study A; smokers/nonsmokers): 67.7% | Ratio (%) of geometric means, Cmax (Study A; smokers/nonsmokers): 114.4% | CL/F (Study A; smokers): 8.6 L/h | CL/F (Study A; smokers, listed as Pomalidomide): 8.6 (32.5) L/h
